Data reported in ChEMBL document CHEMBL1122688, “Antimycotic azoles. 7. Synthesis and antifungal properties of a series of novel triazol-3-ones” (1984).

Assays:
[1] = In vivo activity against microsporosis guinea pig, measured as the ratio of animals cured/animals infected (C/I) at dose 2.5 mg/kg; C/I = 0/2; format: functional
Aspergillus fumigatus = experiment: In vitro antifungal activity against Aspergillus fumigatus; format: functional
Method in brief: (§1)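 Fungal growth-inhibition screen (Godefroi method) against dermatophytes, yeasts, moulds and other fungi. The value is the lowest concentration (µg/mL) giving total inhibition of growth, tested up to 100 µg/mL.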

Microsporum canis = experiment: In vitro antifungal activity against Microsporum canis; format: functional; method in brief: as §1
Candida albicans = experiment: In vitro antifungal activity against Candida albicans; format: functional; method in brief: as §1
Trichophyton rubrum = experiment: In vitro antifungal activity against Trichophyton rubrum; format: functional; method in brief: as §1
[2] = In vivo activity against microsporosis guinea pig, measured as the ratio of animals cured/animals infected (C/I) at dose 10 mg/kg; C/I = 2/2; format: functional
[3] = In vivo activity against vaginal candidoses in rats, measured as the ratio of animals cured/animals infected (C/I) at dose 2.5 mg/kg; C/I = 1/2; format: functional
Candida tropicalis = experiment: In vitro antifungal activity against Candida tropicalis; format: functional; method in brief: as §1
Trichophyton benhamiae = experiment: In vitro antifungal activity against Trichophyton mentagrophytes; format: functional, Arthroderma benhamiae; method in brief: as §1
Cryptococcus neoformans = experiment: In vitro antifungal activity against Cryptococcus neoformans; format: functional; method in brief: as §1
[4] = In vitro antifungal activity against Mucor sp; format: functional; method in brief: as §1
Phialophora verrucosa = experiment: In vitro antifungal activity against Phialophora verrucosa; format: functional; method in brief: as §1
Sporothrix schenckii = experiment: In vitro antifungal activity against Sporothrix schenck ii; format: functional; method in brief: as §1
Saprolegnia = experiment: In vitro antifungal activity against Saprolegnia sp; format: functional; method in brief: as §1
[5] = In vivo activity against vaginal candidoses in rats, measured as the ratio of animals cured/animals infected (C/I) at dose 2.5 mg/kg; C/I = 0/2; format: functional
[6] = In vivo activity against microsporosis guinea pig, measured as the ratio of animals cured/animals infected (C/I) at dose 10 mg/kg; C/I = 0/2; format: functional

| Compound | C/I ratio [1] | Inhibition (Aspergillus fumigatus) | Inhibition (Microsporum canis) | Inhibition (Candida albicans) | Inhibition (Trichophyton rubrum) | C/I ratio [2] | C/I ratio [3] | Inhibition (Candida tropicalis) | Inhibition (Trichophyton benhamiae) | Inhibition (Cryptococcus neoformans) | Inhibition [4] | Inhibition (Phialophora verrucosa) | Inhibition (Sporothrix schenckii) | Inhibition (Saprolegnia) | C/I ratio [5] | C/I ratio [6] |
| --- | --- | --- | --- | --- | --- | --- | --- | --- | --- | --- | --- | --- | --- | --- | --- | --- |
| O=c1n(-c2ccc(N3CCN(c4ccc(OC[C@@H]5COC(Cn6cncn6)(c6ccc(Cl)cc6Cl)O5)cc4)CC3)cc2)cnn1C1CCCC1 (stereo partly specified) | 0 | >100 µg/mL | >100 µg/mL | >100 µg/mL | >100 µg/mL | 2 | 1 | >100 µg/mL | 100 µg/mL | >100 µg/mL | >100 µg/mL | >100 µg/mL | >100 µg/mL | >100 µg/mL | – | – |
| CCCn1nc(C)n(-c2ccc(N3CCN(c4ccc(OC[C@@H]5COC(Cn6ccnc6)(c6ccc(Cl)cc6Cl)O5)cc4)CC3)cc2)c1=O (stereo partly specified) | – | >100 µg/mL | >100 µg/mL | 100 µg/mL | >100 µg/mL | – | – | 100 µg/mL | >100 µg/mL | >100 µg/mL | >100 µg/mL | >100 µg/mL | >100 µg/mL | >100 µg/mL | 0 | – |
| CCc1nnc(O)n1-c1ccc(N2CCN(c3ccc(OC[C@@H]4COC(Cn5ccnc5)(c5ccc(Cl)cc5Cl)O4)cc3)CC2)cc1 (stereo partly specified) | 0 | >100 µg/mL | >100 µg/mL | 100 µg/mL | >100 µg/mL | – | – | 100 µg/mL | >100 µg/mL | >100 µg/mL | >100 µg/mL | >100 µg/mL | >100 µg/mL | >100 µg/mL | – | – |
| Cc1nnc(O)n1-c1ccc(N2CCN(c3ccc(OC[C@@H]4COC(Cn5cncn5)(c5ccc(Cl)cc5Cl)O4)cc3)CC2)cc1 (stereo partly specified) | – | >100 µg/mL | >100 µg/mL | >100 µg/mL | 100 µg/mL | – | – | 1 µg/mL | 10 µg/mL | 100 µg/mL | >100 µg/mL | 100 µg/mL | >100 µg/mL | >100 µg/mL | – | 0 |
| Cc1nnc(O)n1-c1ccc(N2CCN(c3ccc(OC[C@@H]4COC(Cn5ccnc5)(c5ccc(Cl)cc5Cl)O4)cc3)CC2)cc1 (stereo partly specified) | – | >100 µg/mL | >100 µg/mL | 100 µg/mL | 10 µg/mL | – | – | 10 µg/mL | 10 µg/mL | 100 µg/mL | >100 µg/mL | >100 µg/mL | >100 µg/mL | >100 µg/mL | – | 0 |
| Oc1nncn1-c1ccc(N2CCN(c3ccc(OC[C@@H]4COC(Cn5ccnc5)(c5ccc(Cl)cc5Cl)O4)cc3)CC2)cc1 (stereo partly specified) | – | >100 µg/mL | >100 µg/mL | >100 µg/mL | >100 µg/mL | – | – | 100 µg/mL | 100 µg/mL | >100 µg/mL | >100 µg/mL | >100 µg/mL | >100 µg/mL | >100 µg/mL | 0 | – |
| CCn1ncn(-c2ccc(N3CCN(c4ccc(OC[C@@H]5COC(Cn6ccnc6)(c6ccc(Cl)cc6Cl)O5)cc4)CC3)cc2)c1=O (stereo partly specified) | – | >100 µg/mL | >100 µg/mL | 100 µg/mL | 10 µg/mL | – | – | 100 µg/mL | 100 µg/mL | >100 µg/mL | >100 µg/mL | >100 µg/mL | >100 µg/mL | >100 µg/mL | 0 | – |
| Cc1nn(C(C)C)c(=O)n1-c1ccc(N2CCN(c3ccc(OC[C@@H]4COC(Cn5cncn5)(c5ccc(Cl)cc5Cl)O4)cc3)CC2)cc1 (stereo partly specified) | – | >100 µg/mL | >100 µg/mL | >100 µg/mL | >100 µg/mL | – | 1 | 10 µg/mL | 100 µg/mL | >100 µg/mL | >100 µg/mL | >100 µg/mL | >100 µg/mL | >100 µg/mL | – | 0 |
| CCn1nc(C)n(-c2ccc(N3CCN(c4ccc(OC[C@@H]5COC(Cn6ccnc6)(c6ccc(Cl)cc6Cl)O5)cc4)CC3)cc2)c1=O (stereo partly specified) | 0 | >100 µg/mL | >100 µg/mL | >100 µg/mL | >100 µg/mL | – | – | 100 µg/mL | 100 µg/mL | >100 µg/mL | >100 µg/mL | >100 µg/mL | >100 µg/mL | >100 µg/mL | 0 | – |
| O=c1n(-c2ccc(N3CCN(c4ccc(OC[C@@H]5COC(Cn6cncn6)(c6ccc(Cl)cc6Cl)O5)cc4)CC3)cc2)cnn1CC1CC1 (stereo partly specified) | 0 | >100 µg/mL | >100 µg/mL | 100 µg/mL | 10 µg/mL | 1 | 1 | >100 µg/mL | 10 µg/mL | >100 µg/mL | >100 µg/mL | 100 µg/mL | >100 µg/mL | >100 µg/mL | – | – |
| Oc1nncn1-c1ccc(N2CCN(c3ccc(OC[C@@H]4COC(Cn5cncn5)(c5ccc(Cl)cc5Cl)O4)cc3)CC2)cc1 (stereo partly specified) | – | >100 µg/mL | >100 µg/mL | >100 µg/mL | >100 µg/mL | – | – | >100 µg/mL | >100 µg/mL | >100 µg/mL | >100 µg/mL | >100 µg/mL | >100 µg/mL | >100 µg/mL | – | 0 |
| CC(C)Cn1ncn(-c2ccc(N3CCN(c4ccc(OC[C@@H]5COC(Cn6ccnc6)(c6ccc(Cl)cc6Cl)O5)cc4)CC3)cc2)c1=O (stereo partly specified) | – | >100 µg/mL | >100 µg/mL | 100 µg/mL | >100 µg/mL | – | 1 | >100 µg/mL | 100 µg/mL | >100 µg/mL | > 100 µg/mL | >100 µg/mL | >100 µg/mL | >100 µg/mL | – | 0 |
